From ChEMBL document CHEMBL4725388, “Characterization of Aminobenzylphenols as Protein Disulfide Isomerase Inhibitors in Glioblastoma Cell Lines” (J Med Chem, 2020) come the findings set out here.

Active and inactive are the calls of the source. The calls are words filed in the database; no cut-off is given here.

In data set [1] the test system is U-87MG ATCC. The data set is described as follows: Upregulation of SLC7A11 gene expression in human U-87 MG cells at 20 uM incubated for 4 hrs followed by Bru addition during last 30 mins of incubation by Trizol reagent based gene sequencing analysis. Type of data set: functional, cell-based.
The subject of data set [2] is U-87MG ATCC. The data set is described as follows: Upregulation of MYZAP gene expression in human U-87 MG cells at 20 uM incubated for 4 hrs followed by Bru addition during last 30 mins of incubation by Trizol reagent based gene sequencing analysis. Type of data set: functional, cell-based.
Data set [3] is described as follows: Effect on total CALR expression in human U-87 MG cells at 20 uM measured after 12 to 48 hrs by Western blot analysis. Type of data set: ADME, cell-based. Particulars: u-87mg atcc, time 12-48 hrs. Background: A western blot detects proteins with antibodies after separation by electrophoresis.
Data set [4] deals with T1, Protein disulfide-isomerase (Homo sapiens, UniProt P07237). The data set is described as follows: Inhibition of recombinant human wild-type N-terminal His-tagged PDIA1 expressed in Escherichia coli strain BL21(DE3) using bovine insulin as substrate preincubated for 1 hr followed by substrate addition. In a few lines: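 IC50 from dose-response curves; PDI reductase assay for enzyme, MTT in U-87 MG cells for cytotoxicity; mean ± SD of at least three independent experiments.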
Target sequence in this assay (P07237 whole entry): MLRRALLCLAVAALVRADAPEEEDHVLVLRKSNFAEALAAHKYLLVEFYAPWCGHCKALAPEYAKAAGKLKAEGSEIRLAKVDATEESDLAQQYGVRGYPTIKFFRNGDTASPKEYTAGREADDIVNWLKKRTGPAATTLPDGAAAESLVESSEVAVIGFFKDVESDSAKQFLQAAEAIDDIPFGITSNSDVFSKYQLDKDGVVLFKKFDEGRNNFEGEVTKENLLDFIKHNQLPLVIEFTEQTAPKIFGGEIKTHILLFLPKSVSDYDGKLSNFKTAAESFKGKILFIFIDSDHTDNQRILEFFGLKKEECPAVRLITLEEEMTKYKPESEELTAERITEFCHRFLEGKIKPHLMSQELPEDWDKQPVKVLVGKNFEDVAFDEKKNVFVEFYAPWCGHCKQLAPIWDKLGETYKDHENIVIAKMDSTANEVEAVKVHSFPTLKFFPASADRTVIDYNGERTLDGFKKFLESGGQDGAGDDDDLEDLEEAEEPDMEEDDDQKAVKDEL

Data set [5] concerns U-87MG ATCC. In words: Upregulation of NQO1 gene expression in human U-87 MG cells at 20 uM incubated for 4 hrs followed by Bru addition during last 30 mins of incubation by Trizol reagent based gene sequencing analysis. It counts as functional, cell-based.
Data set [6] relates to U-87MG ATCC. The data set is described as follows: Upregulation of HSPA5 gene expression in human U-87 MG cells at 20 uM incubated for 4 hrs followed by Bru addition during last 30 mins of incubation by Trizol reagent based gene sequencing analysis. Type of data set: functional, cell-based.
In data set [7] the test system is U-87MG ATCC. In words: Upregulation of CALR gene expression in human U-87 MG cells at 20 uM incubated for 4 hrs followed by Bru addition during last 30 mins of incubation by Trizol reagent based gene sequencing analysis. Type of data set: functional, cell-based.
Data set [8] has as its target T1, Protein disulfide-isomerase. In words: Binding affinity to recombinant human wild-type N-terminal His-tagged PDIA1 expressed in Escherichia coli strain BL21(DE3) at 20 uM measured after 24 hrs in presence of BSA by SDS PAGE analysis.
Target sequence in this assay (P07237 18-508 limits assumed): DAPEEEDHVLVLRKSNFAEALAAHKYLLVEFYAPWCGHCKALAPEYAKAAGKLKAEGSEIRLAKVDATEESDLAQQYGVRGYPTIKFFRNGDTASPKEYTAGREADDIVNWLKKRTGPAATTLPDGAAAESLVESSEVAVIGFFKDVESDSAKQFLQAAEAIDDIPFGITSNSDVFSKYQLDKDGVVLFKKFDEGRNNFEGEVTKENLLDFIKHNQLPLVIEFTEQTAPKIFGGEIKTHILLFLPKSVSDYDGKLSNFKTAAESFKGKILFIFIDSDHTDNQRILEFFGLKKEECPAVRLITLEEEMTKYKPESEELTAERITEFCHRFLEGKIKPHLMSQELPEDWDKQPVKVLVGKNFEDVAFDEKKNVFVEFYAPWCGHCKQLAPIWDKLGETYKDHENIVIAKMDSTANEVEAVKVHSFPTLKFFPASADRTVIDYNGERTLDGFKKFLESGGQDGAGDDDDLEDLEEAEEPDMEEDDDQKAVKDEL
Data set [9] can be described thus: Drug uptake in human A 172 cell nucleus at 10 uM measured after 24 hrs by PDI antibody/DAPI staining based confocal microscopic analysis. It counts as ADME, subcellular. Particulars: a 172, 24 h.
The nature of data set [10]: Drug uptake in human A 172 cell endoplasmic reticulum at 10 uM measured after 24 hrs by PDI antibody/DAPI staining based confocal microscopic analysis. It counts as ADME, subcellular. Conditions: a 172, 24 h.
The target in data set [11] is T2, Albumin (Bos taurus, UniProt P02769). The data set is described as follows: Binding affinity to fetal bovine serum albumin at 40 uM measured after 24 hrs in presence of human U-87 MG cells by Western blot analysis. It counts as ADME, cell-free. Particulars: cattle.
T2 sequence (P02769 whole entry): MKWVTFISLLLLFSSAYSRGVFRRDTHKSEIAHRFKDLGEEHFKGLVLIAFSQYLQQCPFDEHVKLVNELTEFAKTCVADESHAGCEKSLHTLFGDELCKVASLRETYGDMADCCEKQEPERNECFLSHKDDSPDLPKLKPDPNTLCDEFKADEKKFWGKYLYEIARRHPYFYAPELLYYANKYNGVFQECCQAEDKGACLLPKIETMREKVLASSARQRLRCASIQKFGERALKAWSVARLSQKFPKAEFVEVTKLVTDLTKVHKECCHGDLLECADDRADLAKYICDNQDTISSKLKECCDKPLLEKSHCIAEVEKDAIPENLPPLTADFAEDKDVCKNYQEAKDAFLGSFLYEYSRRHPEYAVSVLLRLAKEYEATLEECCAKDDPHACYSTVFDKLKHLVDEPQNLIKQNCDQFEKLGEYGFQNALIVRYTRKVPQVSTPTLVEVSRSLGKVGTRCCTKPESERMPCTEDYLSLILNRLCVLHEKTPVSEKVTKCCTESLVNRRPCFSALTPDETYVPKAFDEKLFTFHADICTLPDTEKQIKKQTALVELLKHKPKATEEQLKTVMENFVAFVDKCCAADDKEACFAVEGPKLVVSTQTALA
In data set [12] the target is T1, Protein disulfide-isomerase. In words: Binding affinity to PDIA1 in human U-87 MG cells at 40 uM measured after 24 hrs in presence of fetal bovine serum by Western blot analysis. Type of data set: cell-based.
Target sequence in this assay (P07237 18-508 limits assumed): as the sequence (P07237 18-508 limits assumed) above
The target of data set [13] is T2, Albumin. The data set is described as follows: Binding affinity to fetal bovine serum albumin at 20 uM measured after overnight incubation in presence of cell free DMEM medium by gel based assay. Type of data set: ADME. Particulars: cattle.
For data set [14], the target named is T1, Protein disulfide-isomerase. In words: Binding affinity to PDIA1 in human U-87 MG cells at 10 uM measured after 24 hrs in absence of fetal bovine serum by coomassie staining GFP channel based assay. It counts as cell-based.
Target sequence in this assay (P07237 18-508 limits assumed): as above
Data set [15] in a line: Drug uptake in human A 172 cell cytoplasm at 10 uM measured after 24 hrs by PDI antibody/DAPI staining based confocal microscopic analysis. Conditions: a 172, 24 h. Type of data set: ADME, subcellular.
Data set [16] concerns the target T1, Protein disulfide-isomerase. The data set is described as follows: Inhibition of recombinant human wild-type N-terminal His-tagged PDIA1 expressed in Escherichia coli strain BL21(DE3) at 10 to 40 uM using bovine insulin as substrate preincubated for 1 hr followed by substrate addition. Conditions: dose microM 10-40, time 1.0 hrs.
Target sequence in this assay (P07237 18-508 limits assumed): as above
The target of data set [17] is T3, Protein disulfide-isomerase A2 (Homo sapiens, UniProt Q13087).
T3 sequence (Q13087 whole entry): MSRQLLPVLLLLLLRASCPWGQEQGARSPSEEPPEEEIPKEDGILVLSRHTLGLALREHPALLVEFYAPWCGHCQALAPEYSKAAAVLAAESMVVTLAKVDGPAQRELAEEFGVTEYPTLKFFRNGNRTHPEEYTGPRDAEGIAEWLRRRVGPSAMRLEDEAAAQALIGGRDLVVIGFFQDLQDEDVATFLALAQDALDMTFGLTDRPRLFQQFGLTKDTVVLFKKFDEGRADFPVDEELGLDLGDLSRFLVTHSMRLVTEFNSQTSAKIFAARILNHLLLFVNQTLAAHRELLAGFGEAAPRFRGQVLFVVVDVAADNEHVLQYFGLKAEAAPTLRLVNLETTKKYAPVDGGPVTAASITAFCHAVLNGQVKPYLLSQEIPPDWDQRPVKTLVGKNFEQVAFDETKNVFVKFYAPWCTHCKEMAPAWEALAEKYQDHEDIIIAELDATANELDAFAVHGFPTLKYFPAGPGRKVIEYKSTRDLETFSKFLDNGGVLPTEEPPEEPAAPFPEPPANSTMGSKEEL
The data set is described as follows: Inhibition of N-(4-(5,5-Difluoro-1,3,7,9-tetramethyl-5H-4(Gamma4),5(Gamma4)-dipyrrolo[1,2-c:2',1'-f][1,3,2]diazaborinin-10-yl))-N-(2-(4-((6-hydroxybenzo[d]-[1,3]dioxol-5-yl)(piperidin-1-yl)methyl)benzamido)ethyl)-benzamide binding to recombinant PDIA2 (unknown origin) measured after 24 hrs by PAGE analysis.

Data set [18] deals with T1, Protein disulfide-isomerase. The data set is described as follows: Inhibition of N-(4-(5,5-Difluoro-1,3,7,9-tetramethyl-5H-4(Gamma4),5(Gamma4)-dipyrrolo[1,2-c:2',1'-f][1,3,2]diazaborinin-10-yl))-N-(2-(4-((6-hydroxybenzo[d]-[1,3]dioxol-5-yl)(piperidin-1-yl)methyl)benzamido)ethyl)-benzamide binding to PDIA1 in human U-87 MG cell lysates measured after 24 hrs by PAGE analysis. It counts as subcellular.
Target sequence in this assay (P07237 18-508 limits assumed): as the sequence (P07237 18-508 limits assumed) above

In data set [19] the target is T4, Protein disulfide-isomerase A3 (Homo sapiens, UniProt P30101).
T4 sequence (P30101 whole entry): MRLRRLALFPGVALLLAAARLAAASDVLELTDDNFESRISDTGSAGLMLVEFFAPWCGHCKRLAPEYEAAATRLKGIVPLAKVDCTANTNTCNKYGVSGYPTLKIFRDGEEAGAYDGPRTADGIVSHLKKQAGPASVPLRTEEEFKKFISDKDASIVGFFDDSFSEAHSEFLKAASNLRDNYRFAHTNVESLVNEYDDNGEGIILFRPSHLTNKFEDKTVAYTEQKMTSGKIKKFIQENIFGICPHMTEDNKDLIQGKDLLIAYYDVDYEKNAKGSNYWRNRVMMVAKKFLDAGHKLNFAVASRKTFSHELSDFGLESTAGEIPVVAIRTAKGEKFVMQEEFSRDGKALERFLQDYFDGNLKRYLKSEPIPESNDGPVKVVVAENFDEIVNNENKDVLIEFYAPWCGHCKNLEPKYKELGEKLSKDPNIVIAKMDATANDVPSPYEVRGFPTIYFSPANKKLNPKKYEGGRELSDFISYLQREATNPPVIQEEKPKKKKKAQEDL
In words: Inhibition of N-(4-(5,5-Difluoro-1,3,7,9-tetramethyl-5H-4(Gamma4),5(Gamma4)-dipyrrolo[1,2-c:2',1'-f][1,3,2]diazaborinin-10-yl))-N-(2-(4-((6-hydroxybenzo[d]-[1,3]dioxol-5-yl)(piperidin-1-yl)methyl)benzamido)ethyl)-benzamide binding to recombinant PDIA3 (unknown origin) measured after 24 hrs by PAGE analysis.

For data set [20], the target named is T1, Protein disulfide-isomerase. The data set is described as follows: Binding affinity to PDIA1 in human U-87 MG cells at 5 uM measured after 24 hrs in presence of DTT by coomassie staining GFP channel based Western blot assay. Type of data set: cell-based.
Target sequence in this assay (P07237 18-508 limits assumed): as the sequence (P07237 18-508 limits assumed) above
Data set [21] has the same target. The data set is described as follows: Binding affinity to PDIA1 in human U-87 MG cell lysates at 5 uM measured after 24 hrs by PAGE analysis. Type of data set: subcellular.
For data set [22], the target named is T2, Albumin. In words: Binding affinity to BSA at 100 uM measured after overnight incubation by coomassie staining GFP channel based Western blot assay. It counts as ADME, cell-free. Particulars: cattle, serum.

As usually defined, the IC50 is the concentration needed to halve the response being measured. In the case of `Oc1c(C(c2ccncc2)N2CCCCC2)ccc2ccoc12` (centres undefined), the outcome in the data set with U-87MG ATCC [1], in the data set with U-87MG ATCC [2], in the data set with U-87MG ATCC [5], in the data set with U-87MG ATCC [6] and with U-87MG ATCC [7] was Active. In data set [3], the Activity entry is reported as “Non-Toxic”. Also, in [4], the IC50 was below 200 nM.
With `CC1=CC(C)=[N+]2C1=C(c1ccc(NC(=O)c3ccc(C(c4cc5c(cc4O)OCO5)N4CCCCC4)cc3)cc1)c1c(C)cc(C)n1[B-]2(F)F` (centres undefined), the outcome in data set [8] was Active. In addition, the Drug uptake result in [9], in [10] and in data set [15] was “Active” throughout. Further, the result on Albumin [11] and at Albumin [13] was Active. The result in [12] and in [14] was inactive. Moreover, the inhibition result in [16] is “inactive”.
Regarding `Oc1cc2c(cc1C(c1ccccc1)N1CCCCC1)OCO2` (centres undefined), the “inhibition (INH)” value in data set [17] and in data set [19] was “Dose-dependent effect” in each case. Moreover, the inhibition entry in data set [18] is “Dose-dependent effect”. Also, the IC50 in data set [4] turned out to be 2900 nM.
Turning to `CC1=CC(C)=[N+]2C1=C(c1ccc(C(=O)NCCNC(=O)c3ccc(C(c4cc5c(cc4O)OCO5)N4CCCCC4)cc3)cc1)c1c(C)cc(C)n1[B-]2(F)F` (centres undefined), the result in [8] and in data set [21] was Active. The result in data set [20] was inactive. Moreover, the Drug uptake entry in [9], in data set [10] and in [15] was “Active” in each case. The Activity result on Albumin [22] is given as “Not Active”; on Albumin [13], “Active”. The IC50 in data set [4] came to 1370 nM.
